Measurements from different studies.
Target: Phosphorylase b kinase gamma catalytic chain, liver/testis isoform (PHKG2, Homo sapiens, UniProt P15735)
One construct used (P15735 1-406): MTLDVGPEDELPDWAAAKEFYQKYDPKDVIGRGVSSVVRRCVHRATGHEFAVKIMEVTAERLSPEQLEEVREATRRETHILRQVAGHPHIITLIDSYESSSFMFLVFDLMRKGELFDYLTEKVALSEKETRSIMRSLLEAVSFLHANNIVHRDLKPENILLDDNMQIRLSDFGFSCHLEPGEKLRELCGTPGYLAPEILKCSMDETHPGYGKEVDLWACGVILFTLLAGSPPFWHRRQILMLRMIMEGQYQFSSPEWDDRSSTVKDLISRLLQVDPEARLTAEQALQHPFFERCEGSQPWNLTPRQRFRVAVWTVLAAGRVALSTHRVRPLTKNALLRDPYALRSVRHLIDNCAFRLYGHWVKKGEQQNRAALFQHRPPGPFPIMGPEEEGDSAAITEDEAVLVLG

| SMILES | effect on | technique | tested at | remaining binding |
| --- | --- | --- | --- | --- |
| O=C(NCC1CCOCC1)c1n[nH]cc1NC(=O)c1c(F)cccc1F | binding | competition with immobilised ligand | 1 µM | 96% |
| CN(C)c1nccc(-c2cnc3ncccn23)n1 | binding | – | 1 µM | 89% |
| CS(=O)(=O)N1CCCC(NC(=O)[C@H](CCC2CCCCC2)NC(=O)c2ccc(CNC(=O)c3cnc4ccccn34)cc2)C1 (stereo partly drawn) | cell-free assay | competition with immobilised ligand | 0.1 µM | 100% |
| COc1cnc(Nc2cccc(S(N)(=O)=O)c2)nc1N1CCN(c2ccccc2)CC1 | binding | competition with immobilised ligand | 1 µM | 82% |
| CN(C)c1ncc(F)c(-c2cnn3ncccc23)n1 | binding | – | 1 µM | 69% |
| O=C(N1CCS(=O)(=O)CC1)N1C[C@H](c2ccc(OC(F)(F)F)cc2)C[C@H](c2nc(C3CC3)no2)C1 | cell-free assay | competition with immobilised ligand | 1 µM | 100% |
| FC(F)(F)Oc1cccc(-c2cnc3ccc(-c4ccncc4)nn23)c1 | cell-free assay | competition with immobilised ligand | 5 µM | 22% |
| Cc1c[nH]c2nccc(Oc3c(F)cc(Nc4cc(Cl)nc(N)n4)cc3F)c12 | cell-free assay | competition with immobilised ligand | 0.1 µM | 89% |
| C[C@@H]1CCN(c2nccc(-c3cnn4ncccc34)n2)C1 | binding | – | 1 µM | 72% |
| C[C@H](c1cccc(C#N)c1)n1cc(Cl)cc(C(N)=O)c1=N | cell-free assay | competition with immobilised ligand | 1 µM | 100% |
| O=C(c1ccc(Nc2nccc(-c3cc4ccccc4s3)n2)cc1)N1CCC(N2CCCC2)CC1 | binding | competition with immobilised ligand | 1 µM | 64% |
| COc1ccnn2ncc(-c3ccnc(N(C)C)n3)c12 | binding | – | 1 µM | 82% |
| C[C@@H]1CN(c2cc(-c3n[nH]c4ccc(OC5(C)CC5)cc34)ncn2)C[C@H](C)O1 | cell-free assay | competition with immobilised ligand | 0.1 µM | 91% |
| CNC(=O)[C@@H]1CC[C@@H](n2c(-c3ccc4cnccc4c3)nc3ccc(C(=O)NCc4cccc(C(N)=O)c4)cc32)C1 | binding | competition with immobilised ligand | 1 µM | 99% |
| N[C@@H]1CCN(c2nccc(-c3cnn4ncccc34)n2)C1 | binding | – | 1 µM | 84% |
| N#CC1(c2ccccn2)CCN(Cc2cc(C(=O)N3CCCC3)c(=O)n3ccccc23)CC1 | cell-free assay | competition with immobilised ligand | 1 µM | 85% |
| O=C(c1ccc(Nc2ncc(Cl)c(-c3ccc(Cl)s3)n2)cc1)N1CCC(N2CCCC2)CC1 | binding | competition with immobilised ligand | 1 µM | 66% |
| COc1ncc2cc3ccccc3nc2c1C#N | cell-free assay | competition with immobilised ligand | 5 µM | 100% |
| c1cncc(-c2cccc(Nc3nccc(NC4CCCCC4)n3)c2)c1 | binding | competition with immobilised ligand | 10 µM | 71% |
| CN(c1nccc(-c2cnn3ncccc23)n1)C1CC1 | binding | – | 1 µM | 81% |
| O=C(NCCCN1CCOCC1)c1ccc(Nc2nccc(-c3cc4ccccc4s3)n2)cc1 | binding | competition with immobilised ligand | 1 µM | 33% |
